Assay results published in PubChem BioAssay.
Inconclusive results are not listed.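 Rule for the calls, unless noted: active = inhibition over a set limit, the all-compound mean plus 3 SD, in both replicate runs; inconclusive = over that limit in just one replicate run; inactive = at or under that limit in both runs.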

Legend:
[1] = S. cerevisiae growth inhibition in permissive medium (OD615), pilot counter-assay for S. cerevisiae lifespan shortening project, permissive growth control (AID 705;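 active = growth inhibition above 25% in both replicates, a cutoff set 3 SD above the mean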); conditions: OD615, 24 h, at 10 µM, active compounds read high
Method in brief: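 System: engineered DeaD yeast; Medium: permissive raffinose/galactose medium; Compound dosing: 10 µM single dose, 0.25% DMSO; Incubation: 4 h cell pre-growth, 24 h exposure at 30 °C; Technique: OD at 615 nm; Evaluation: growth inhibition from lowered OD615 after 24 h.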

[2] = S. cerevisiae growth inhibition in restrictive medium, OD615, pilot screen, restrictive growth control, yeast lifespan reduction project (AID 706;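 active = growth inhibition above a set limit, 3 SD over mean compound inhibition, in both replicates, cut at about 43% in these data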;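 note: modified DeaD lifespan yeast strain shifted to restrictive glucose medium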); conditions: OD615, 48 h, at 10 µM, active compounds read high
Method in brief: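 Material: modified S. cerevisiae; buffer or medium: CSMM-D glucose medium; doses: one concentration, 10 µM final, 0.25% DMSO; incubation: 48 h compound exposure at 30 °C; detection: optical density at 615 nm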

[3] = doxorubicin toxicity protection in MRP-1 cells – H69AR cells, CellTiter-Glo, duplicate, MRP-1 activator project, pilot screen (AID 807;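 active = viability increase at or above a cutoff of the median across tested compounds plus 3 SD, cut at about 8.5% in these data, passing the limit was not always enough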;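 note: compound pretreatment 18-22 h then 72 h combined with doxorubicin; 0% = doxorubicin alone and 100% = vehicle without doxorubicin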); conditions: H69AR viability with doxorubicin, CellTiter-Glo luminescence; at 10 µM; active compounds read high
[4] = viability of HCT116 without oncogenic beta-catenin – human colon tumor cells, pilot screen (AID 823;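 active = cell viability at or below a set limit in both duplicate runs, the limit being the all-compound median minus 4 SD, cut at about 23% in these data, passing the limit was not always enough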;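 note: 0% = wells killed by 20 µM Hyamine and 100% = untreated DMSO cell wells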); conditions: HCT116 beta-catenin knockout viability, CellTiter-Glo, 60 h; at 10 µM; active compounds read low
[5] = viability of PTEN-null HCT116 cells – cell-based, HCT116 clonal line, CellTiter-Glo, pilot screen (AID 824;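 active = viability at or below 27.92% in each of two runs, the all-compound median minus 4 SD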;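 note: 0% = 20 µM Hyamine control and 100% = vehicle cell control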); conditions: HCT116 PTEN-deleted viability, 60 h, at 10 µM, active compounds read low
[6] = RAM pathway blockade in budding yeast – dse1pr::URA3 reporter, 5-FOA selection, pilot screen (AID 869);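 note: 0% = DMSO wells with no growth and 100% = 10 µM 1-NA-PP1 with full growth; RAM network block rescues cells from 5-FOA so hits raise OD615 growth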; conditions: S. cerevisiae dse1pr::URA3 5-FOA growth, OD615, 2 d; at 10 µM; active compounds read high; strain carries analog-sensitive mutant Cbk1 kinase
[7] = RAM signaling pathway blockade in yeast – S. cerevisiae, Pdr1DBD-CYC8 efflux-inhibited sensitized strain, primary screen (AID 1298;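 active = RAM network inhibition above 8.4% in each of two replicates, 3 SD over the compound average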;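 note: 0% = DMSO untreated cells without growth and 100% = 10 µM 1-NA-PP1 full growth; higher means more yeast growth rescued from 5-FOA killing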); conditions: S. cerevisiae cbk1-as DSE1-URA3 strain, 5-FOA growth OD615, 2 d; at 50 µM; active compounds read high

Cn1c(Cn2c(=O)sc3ccccc32)nnc1SCC(=O)Nc1cccc(Cl)c1
inactive: growth inhibition [1] -3.44% | growth inhibition [2] -16.1% | viability increase [3] -0.83% | viability [4] 99.6% | viability [5] 98.8% | inhibition [6] 2.58% | RAM network inhibition [7] 2.23%

O=C(NCCC1=CCCCC1)C1CCCN(S(=O)(=O)c2cccnc2)C1 (configuration not stated)
inactive: growth inhibition [1] -1.48% | growth inhibition [2] 3.42% | viability increase [3] 0.1% | viability [4] 95.8% | viability [5] 101% | inhibition [6] 1.75% | RAM network inhibition [7] 1.4%

Cc1nnc(NC(=O)CSc2cn(Cc3ccccc3)c3ccccc23)s1
inactive: growth inhibition [1] -8.99% | growth inhibition [2] -0.275% | viability increase [3] -2.83% | viability [4] 82.2% | viability [5] 81.2% | inhibition [6] 2.86% | RAM network inhibition [7] 2.77%

CCOC(=O)c1ccc(CSc2n[nH]c(C)n2)o1
inactive: growth inhibition [1] -3.09% | growth inhibition [2] -7.67% | viability increase [3] -2.58% | viability [4] 97.7% | viability [5] 96.7% | inhibition [6] -1.18% | RAM network inhibition [7] 1.95%

CCCNC(=O)Cc1cc(=O)[nH]c(=O)[nH]1
inactive: growth inhibition [1] -14.4% | growth inhibition [2] -17.8% | viability increase [3] 0.56% | viability [4] 105% | viability [5] 101% | inhibition [6] 1.33% | RAM network inhibition [7] 1.73%

COc1ccc(N2CCN(Cc3nc4c(c(=O)[nH]c(=O)n4C)n3Cc3cccc(Cl)c3)CC2)cc1
inactive: growth inhibition [1] -9.21% | growth inhibition [2] -12.3% | viability increase [3] -3.93% | viability [4] 91.6% | viability [5] 77% | inhibition [6] 1.39% | RAM network inhibition [7] 1.83%

O=C(NCCOC(=O)c1ccc(C(=O)OCCNC(=O)c2ccccc2)o1)c1ccccc1
inactive: growth inhibition [1] 4.22% | growth inhibition [2] 13.6% | viability increase [3] 0.02% | viability [4] 100% | viability [5] 103% | inhibition [6] 1.25% | RAM network inhibition [7] 6.33%

O=c1[nH]c2ccccc2n1Cc1ccc(F)cc1
inactive: growth inhibition [1] -5.88% | growth inhibition [2] -4.46% | viability increase [3] 1.93% | viability [4] 96.6% | viability [5] 92.4% | inhibition [6] 1.71% | RAM network inhibition [7] -0.05%

CSc1cc(/C=N/O)c(SC)s1
inactive: growth inhibition [1] -6.62% | growth inhibition [2] 1.13% | viability increase [3] -3.3% | viability [4] 97.3% | viability [5] 95.9% | inhibition [6] 0.395% | RAM network inhibition [7] -1.95%

Cc1nc(SCC(=O)NCc2ccco2)c2oc3ccccc3c2n1
inactive: growth inhibition [1] -0.535% | growth inhibition [2] 1.3% | viability increase [3] -2.69% | viability [4] 95.2% | viability [5] 94% | inhibition [6] 0.86% | RAM network inhibition [7] 2.53%

CN(C)Cc1cc(C(C)(C)C)c(O)c(C(C)(C)C)c1
inactive: growth inhibition [1] -3.78% | growth inhibition [2] -4.33% | viability increase [3] -2.61% | viability [4] 97.2% | viability [5] 101% | inhibition [6] 0.92% | RAM network inhibition [7] 5.72%

COC(=O)Cn1c(CCC(=O)O)ccc1-c1ccccc1
inactive: growth inhibition [1] -1.1% | growth inhibition [2] -4.95% | viability increase [3] -0.49% | viability [4] 102% | viability [5] 103% | inhibition [6] 0.12% | RAM network inhibition [7] 10.9%

Cc1ccc(C)c(N2CCN(C(=O)c3cc4ccccc4oc3=O)CC2)c1
inactive: growth inhibition [1] -11.6% | growth inhibition [2] -15.9% | viability increase [3] 1.72% | viability [4] 100% | viability [5] 95.5% | inhibition [6] 1.18% | RAM network inhibition [7] 3.38%

CC(C)C12CN3CC(C(C)C)(CN(C1)C3c1ccccc1)C2O (configuration not stated)
inactive: growth inhibition [1] 6% | growth inhibition [2] 2.74% | viability increase [3] -1.42% | viability [4] 96.2% | viability [5] 93.6% | inhibition [6] 1.8% | RAM network inhibition [7] 3.93%

Cn1c(C(=O)N2CCC(C(=O)N3CCOCC3)CC2)cc2sccc21
inactive: growth inhibition [1] -9.67% | growth inhibition [2] -7.13% | viability increase [3] 1.85% | viability [4] 98.7% | viability [5] 98.8% | inhibition [6] 0.59% | RAM network inhibition [7] 0.9%

O=C(C1CCCCN1S(=O)(=O)c1ccc(F)cc1)N1CCN(c2ccccc2F)CC1 (configuration not stated)
inactive: growth inhibition [1] -14.1% | growth inhibition [2] -8.47% | viability increase [3] -1.06% | viability [4] 80.8% | viability [5] 82.9% | inhibition [6] -0.01% | RAM network inhibition [7] 1.9%

O=c1cc(O)c2c(=O)n(-c3ccccc3)c3ccccc3c2o1
inactive: growth inhibition [1] 8.67% | growth inhibition [2] 4.96% | viability increase [3] -4.59% | viability [4] 98.3% | viability [5] 87.1% | inhibition [6] 0.67% | RAM network inhibition [7] 0.42%

Cc1ccc(C2CC(c3ccccc3Cl)n3nc(N)nc3N2)cc1 (configuration not stated)
inactive: growth inhibition [1] 0.815% | growth inhibition [2] 6.86% | viability increase [3] 2.22% | viability [4] 99.7% | viability [5] 92.5% | inhibition [6] 1.88% | RAM network inhibition [7] 1.81%

Cc1csc2nc(CNC(=O)CCC(=O)O)cn12
inactive: growth inhibition [1] -8.41% | growth inhibition [2] -2.59% | viability increase [3] -0.98% | viability [4] 101% | viability [5] 99.5% | inhibition [6] 1.4% | RAM network inhibition [7] 2.71%

Cn1c(Cn2c(=O)sc3ccccc32)nnc1SCC(=O)N1CCCc2ccccc21
inactive: growth inhibition [1] -4.97% | growth inhibition [2] 0.455% | viability increase [3] -3.71% | viability [4] 96.5% | viability [5] 95.1% | inhibition [6] 1.82% | RAM network inhibition [7] 6.16%

CCOC(=O)NCc1ccc(CNC(=O)OCC)cc1
inactive: growth inhibition [1] -9.67% | growth inhibition [2] 4.35% | viability increase [3] -1.96% | viability [4] 97.1% | viability [5] 90% | inhibition [6] 0.81% | RAM network inhibition [7] 0.57%

CCN(CC)S(=O)(=O)c1ccc(NC2c3ccccc3C(=O)N2Cc2ccc3c(c2)OCO3)cc1 (configuration not stated)
inactive: growth inhibition [1] 1.96% | growth inhibition [2] -8.94% | viability increase [3] -2.84% | viability [4] 92.9% | viability [5] 93% | inhibition [6] -0.09% | RAM network inhibition [7] 5.92%

Cn1nnnc1SCc1ccc(F)cc1
inactive: growth inhibition [1] -3.69% | growth inhibition [2] -4.48% | viability increase [3] -0.09% | viability [4] 98.1% | viability [5] 108% | inhibition [6] 1.25% | RAM network inhibition [7] 2.61%

Nc1ccc(C(=O)c2ccc3c(c2)OCCO3)cc1N
inactive: growth inhibition [1] 4.75% | growth inhibition [2] 6.96% | viability increase [3] -6.58% | viability [4] 102% | viability [5] 97.5% | inhibition [6] 0.375% | RAM network inhibition [7] 4.41%

Cc1ccc2c(c1)c1c(n2CC(O)CNC(CO)(CO)CO)CCCC1 (configuration not stated)
inactive: growth inhibition [1] -2.98% | growth inhibition [2] -11.3% | viability increase [3] -1.14% | viability [4] 94.9% | viability [5] 90.8% | inhibition [6] 0.175% | RAM network inhibition [7] -0.57%

O=C(NCCCN1CCCC1=O)c1ccccc1NS(=O)(=O)c1ccc(F)cc1
inactive: growth inhibition [1] -7.5% | growth inhibition [2] -22% | viability increase [3] -2.44% | viability [4] 88.9% | viability [5] 94.1% | inhibition [6] 1.57% | RAM network inhibition [7] 5.37%

CCOC(=O)CCn1cc(F)c(=O)n(Cc2ccccc2)c1=O
inactive: growth inhibition [1] 3.69% | growth inhibition [2] 2.14% | viability increase [3] -0.3% | viability [4] 105% | viability [5] 96.1% | inhibition [6] 0.42% | RAM network inhibition [7] 1.43%

O=C(NC1CCCC1)C1C2C=CC3(CN(Cc4cccs4)C(=O)C13)O2 (configuration not stated)
inactive: growth inhibition [1] -17.8% | growth inhibition [2] -17.1% | viability increase [3] -1.96% | viability [4] 94.8% | viability [5] 101% | inhibition [6] 0.615% | RAM network inhibition [7] 5%

O=C1Nc2ccc(S(=O)(=O)N3CCCC3C(=O)O)c3cccc1c23 (configuration not stated)
inactive: growth inhibition [1] 1.8% | growth inhibition [2] -5.75% | viability increase [3] -2.22% | viability [4] 92.8% | viability [5] 96.8% | inhibition [6] 0.57% | RAM network inhibition [7] 0.21%

COc1ccccc1CC(=O)N1CCN(c2cccc(C(F)(F)F)c2)CC1
inactive: growth inhibition [1] -9.59% | growth inhibition [2] 5.32% | viability increase [3] 1.84% | viability [4] 39.9% | viability [5] 60.9% | inhibition [6] 1.1% | RAM network inhibition [7] 7.84%

Cc1ccc2oc(=O)n(CCOc3ccccc3Cl)c2c1
inactive: growth inhibition [1] 2.37% | growth inhibition [2] 0.755% | viability increase [3] 2.94% | viability [4] 88.5% | viability [5] 83.9% | inhibition [6] 0.955% | RAM network inhibition [7] 2.66%

COc1ccc(CNC(=O)CCCNS(=O)(=O)c2cccc3nonc23)cc1
inactive: growth inhibition [1] 1.99% | growth inhibition [2] -22.1% | viability increase [3] -2.08% | viability [4] 92.3% | viability [5] 96.7% | inhibition [6] 1.31% | RAM network inhibition [7] 7.37%

CC(=O)N1CCc2cc(C(=O)CN3CCN(C(=O)c4ccco4)CC3)ccc21
inactive: growth inhibition [1] 4.58% | growth inhibition [2] 3.74% | viability increase [3] -2.02% | viability [4] 105% | viability [5] 93.3% | inhibition [6] 3.93% | RAM network inhibition [7] 2.07%

O=C(Nc1ccc(Br)cc1F)c1ccncc1
inactive: growth inhibition [1] -7.26% | growth inhibition [2] -13.4% | viability increase [3] 1.37% | viability [4] 97% | viability [5] 98.6% | inhibition [6] 2.7% | RAM network inhibition [7] 5.07%

CC(=O)c1cccc(NC2c3ccccc3C(=O)N2Cc2ccc3c(c2)OCO3)c1 (configuration not stated)
inactive: growth inhibition [1] -2.94% | growth inhibition [2] 7.7% | viability increase [3] -2.61% | viability [4] 92.7% | viability [5] 79.6% | inhibition [6] 2.9% | RAM network inhibition [7] 2.2%

CC(CCc1ccccc1)NC(=O)C1CCN(c2nnc(-n3cccc3)s2)CC1 (configuration not stated)
inactive: growth inhibition [1] -2.63% | growth inhibition [2] -7.45% | viability increase [3] -0.45% | viability [4] 95.9% | viability [5] 88.5% | inhibition [6] 4.55% | RAM network inhibition [7] 4.94%
